Assay results from different studies.
Protocols differ between the studies behind these lines. pIC50: −log10 of the molar value.
PKN1: Serine/threonine-protein kinase N1 (PKN1, Homo sapiens, UniProt Q16512)
PRSS1: Serine protease 1 (PRSS1, Bos taurus, UniProt P00760)
CA9: Carbonic anhydrase 9 (CA9, Homo sapiens, UniProt Q16790)
PADI4: Protein-arginine deiminase type-4 (PADI4, Homo sapiens, UniProt Q9UM07)
SIRT5: NAD-dependent protein deacylase sirtuin-5, mitochondrial (SIRT5, Homo sapiens, UniProt Q9NXA8)

| SMILES | target | test | setting | pIC50 |
| --- | --- | --- | --- | --- |
| CN1CCC(Nc2nc(Nc3ccc(Oc4ccccc4)cc3)c3c(=O)[nH]cc(Br)c3n2)CC1 | PKN1 | enzyme activity, inhibitor | – | 7.00 |
| COc1ccc2cc(/C=N/n3c(C)nc4ccc(Br)cc4c3=O)ccc2c1 | PRSS1 | enzyme activity, inhibitor | – | 4.39 |
| CN(C)c1ccc(/C=C2/SC(Nc3ccc(S(N)(=O)=O)cc3)=NC2=O)cc1 | CA9 | enzyme activity, inhibitor | – | 7.12 |
| COc1ccc(C2=NN(C3CCCCCC3)C(=O)[C@@H]3CC=CC[C@H]23)cc1-c1ccc(C(=O)NCC(N)=O)cc1 (relative stereo) | 3',5'-cyclic-AMP phosphodiesterase 4C (PDE4C, Homo sapiens, UniProt Q08493) | enzyme activity, inhibitor | – | 6.00 |
| COc1ccc(-c2nsc(NC(=O)[C@@H]3C[C@H]3C)c2C)cc1 | Metabotropic glutamate receptor 4 (GRM4, Homo sapiens, UniProt Q14833) | calcium signal, antagonist | – | < 4.90 |
| O=c1c(O)c(-c2ccc(O)c(O)c2)oc2cc(O)cc(O)c12 | Sulfotransferase 1A1 (SULT1A1, Homo sapiens, UniProt P50225, R213H) | enzyme activity, inhibitor | – | 6.63 |
| O=C1NC(=O)C(c2cnc3ccccn23)=C1c1cn2c3c(cc(F)cc13)CN(C(=O)N1CCCCC1)CC2 | PKN1 | enzyme activity, inhibitor | – | 6.97 |
| COc1cc(NCC(=O)Nn2c(C)nc3ccc(Cl)cc3c2=O)cc(OC)c1OC | PRSS1 | enzyme activity, inhibitor | – | 4.27 |
| COc1cc2c(c(OC)c1OC)-c1c(cc3c(c1OC)OCO3)C[C@H](C)[C@](C)(O)[C@H]2OC(=O)c1ccccc1 | Cytochrome P450 3A5 (CYP3A5, Homo sapiens, UniProt P20815) | enzyme activity, inhibitor | 15 min, pH 7.4 | 6.43 |
| CCn1c(-c2nc3ccc(C(=O)N4CCCC(N)C4)cc3n2C)cc2ccccc21 (stereo not drawn) | PADI4 | ligand displacement, FP | – | < 4.00 |
| CN1CCN(Cc2ccc(-c3cnc4[nH]cc(-c5ccc6[nH]ccc6c5)c4c3)cc2)CC1 | PKN1 | enzyme activity, inhibitor | – | 6.75 |
| CCCC[C@H](NC(=O)[C@H](C)c1c(C)[nH]c2ccc(O)cc12)c1ncc(-c2cc3ccccc3nc2OC)[nH]1 | Histone deacetylase 9 (HDAC9, Homo sapiens, UniProt Q9UKV0) | enzyme activity, inhibitor | – | < 4.35 |
| C[C@@H](N)[C@H]1CC[C@H](C(=O)Nc2ccncc2)CC1 | PKN1 | enzyme activity, inhibitor | – | 6.13 |
| CCOCc1nc(O)c(-c2nnc(Cc3ccc(Cl)cn3)o2)c(O)c1-c1c(OC)cccc1OC | Beta-1 adrenergic receptor (ADRB1, Homo sapiens, UniProt P08588) | ligand displacement, radioligand | – | < 4.52 |
| NS(=O)(=O)c1ccc(NC(=O)COC(=O)C(=Cc2cccs2)c2cccs2)cc1 | CA9 | enzyme activity, inhibitor | – | 6.49 |
| CN/C(=N/CCSCc1nc[nH]c1C)NC#N | Solute carrier family 22 member 7 (SLC22A7, Homo sapiens, UniProt Q9Y694) | transporter uptake, inhibitor | – | 4.66 |
| NS(=O)(=O)c1cc(C(=O)N2CCCCC2C(=O)Nc2cc(Cl)ccc2Cl)ccc1F (stereo not drawn) | CA9 | enzyme activity, inhibitor | – | 7.52 |
| CCNC(=O)[C@H](CCCNC(=N)CCl)NC(=O)c1ccccc1 | PADI4 | enzyme activity, inhibitor | – | 5.39 |
| COC(=O)C1CCCCN1C(=O)c1cccc(NC(=O)CSc2ccc(S(N)(=O)=O)cc2)c1 (stereo not drawn) | CA9 | enzyme activity, inhibitor | – | 7.04 |
| CN1CCN(c2ccc(Nc3ncc4cc(C#N)c(=O)n(C5CCCC5)c4n3)cc2)CC1 | PKN1 | enzyme activity, inhibitor | – | 5.15 |

| SMILES | target | test | setting | pIC50 |
| --- | --- | --- | --- | --- |
| N#C/C(=C\c1ccc(-c2cc(Cl)ccc2Cl)o1)C(=O)Nc1cccc2ncccc12 | SIRT5 | enzyme activity, inhibitor, HPLC | – | < 4.00 |
| Cc1nc2ccc(Br)cc2c(=O)n1/N=C/c1ccc(C(=O)O)cc1 | PRSS1 | enzyme activity, inhibitor | – | 3.67 |
| O=C(c1ccc(Nc2nccc(-c3cc4ccccc4s3)n2)cc1)N1CCC(N2CCCC2)CC1 | PKN1 | enzyme activity, inhibitor | – | 7.31 |
| O=C(O)CCNC(=S)NCCCC[C@H](NS(=O)(=O)c1cccc(F)c1)C(=O)N[C@@H](Cc1c[nH]c2ccccc12)C(=O)NC1CCC1 | SIRT5 | enzyme activity, inhibitor, fluorescence | – | 7.03 |
| CC[C@@H](C(=O)Nc1ccc(C(N)=O)c(F)c1)n1cc(OC)c(-c2cc(Cl)ccc2-n2cc(C(F)(F)F)nn2)cc1=O | Urokinase-type plasminogen activator (PLAU, Homo sapiens, UniProt P00749) | enzyme activity, inhibitor | – | < 5.00 |
| N#CCNC(=O)c1ccc(-c2ccnc(Nc3ccc(N4CCOCC4)cc3)n2)cc1 | PKN1 | enzyme activity, inhibitor | – | 6.56 |
| Cc1ccc(C(=O)NCCC(=O)NCc2cc(S(N)(=O)=O)ccc2F)c(O)c1 | CA9 | enzyme activity, inhibitor | – | 5.78 |
| O=C(Nc1ccncc1)c1cc2ccccc2o1 | Amine oxidase [flavin-containing] B (MAOB, Homo sapiens, UniProt P27338) | enzyme activity, inhibitor, fluorescence | – | 5.16 |
| Cc1c[nH]c2nc(Nc3ccc(N4CCN(C)CC4)c(F)c3)nc(-c3cccc(CC#N)c3)c12 | PKN1 | enzyme activity, inhibitor | – | 6.73 |
| COc1cc(/C=N/n2c(C)nc3ccc(C)cc3c2=O)ccc1OCc1ccccc1 | PRSS1 | enzyme activity, inhibitor | – | 3.97 |
| CC1(COc2ccc3c(c2)ncn3-c2ccc3cccc(N4CCC(N)CC4)c3n2)COC1 | PKN1 | enzyme activity, inhibitor | – | 7.66 |
| CC(C)C(=O)Nc1ccc(C(=O)N2CCC(C(=O)Nc3ccc(S(N)(=O)=O)cc3)CC2)cc1 | CA9 | enzyme activity, inhibitor | – | 7.43 |
| Cc1ccc(S(=O)(=O)N=C2C=C(Sc3nnc[nH]3)C(=O)c3ccccc32)cc1 | Induced myeloid leukemia cell differentiation protein Mcl-1 (MCL1, Homo sapiens, UniProt Q07820) | ligand displacement, FP | – | 6.35 |
| COc1ccc(C(=O)N2CCCC(C(=O)Nc3cc(S(N)(=O)=O)ccc3O)C2)c2ccccc12 (stereo not drawn) | CA9 | enzyme activity, inhibitor | – | 5.58 |
| Cc1cnc(-c2ccc(-c3ccc(NC(=O)Nc4c(F)cc(F)cc4F)cc3F)c3c2C(=O)NC3)[nH]1 | Tyrosine-protein kinase HCK (HCK, Homo sapiens, UniProt P08631) | enzyme activity, inhibitor | – | 8.60 |
| NS(=O)(=O)c1cc(NC(=O)CCc2nnc(-c3ccc(Cl)cc3)o2)ccc1O | CA9 | enzyme activity, inhibitor | – | 7.52 |
| COc1ccc2c(Oc3ccc4c(C(=O)Nc5ccccc5N)cccc4c3)ccnc2c1 | Inward rectifier potassium channel 2 (KCNJ2, Homo sapiens, UniProt P63252) | ion current, inhibitor | – | < 5.00 |
| Cc1nc2ccccc2c(=O)n1NC(=O)CSc1nc2ccccc2c(=O)n1-c1ccccc1 | PRSS1 | enzyme activity, inhibitor | – | 5.43 |
| NS(=O)(=O)c1ccc(NC(=O)COC(=O)c2c3c(nc4ccccc24)C(=Cc2ccco2)CCC3)cc1 | CA9 | enzyme activity, inhibitor | – | 7.02 |
